How the values were obtained:
[1] = test system: Leishmania donovani; experiment: Antikinetoplastid activity against Leishmania donovani MHOM/ET/67/HU3 promastigotes after 3 days incubation at 27 degC under dark condition and 5% CO2 atmosphere by MTT assay; format: functional, organism-based; conditions: MHOM/ET/67/HU3, 72 h
[2] = test system: Trypanosoma brucei brucei; experiment: Antikinetoplastid activity against Trypanosoma brucei brucei CMP by drug incubation infectivity test; format: functional; conditions: read-out: MEC
[3] = Cytotoxicity against human MCF7 cells assessed as cell survival at 100 uM after 72 hrs incubation by MTT assay; format: cell-based; conditions: read-out: Survival
[4] = Cytotoxicity against mouse RAW264.7 cells assessed as cell survival at 100 uM after 24 hrs incubation by trypan blue exclusion method; format: cell-based; conditions: read-out: Survival
How it was run: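 RAW 264.7 mouse macrophages grown in DMEM with 10% heat-inactivated FBS, seeded at 5 × 10^4 cells/well, and held 24 h at 37 °C in 5% CO2. Medium was then replaced with fresh DMEM containing compound, followed by a further 24 h incubation. Cells were scraped off, stained with trypan blue and counted live on a hemocytometer. Viability is given as % of untreated cells (100%).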

[5] = test system: Leishmania donovani; experiment: Antikinetoplastid activity against Leishmania donovani MHOM/ET/67/HU3 amastigotes after 3 days incubation at 37 degC under dark condition and 5% CO2 atmosphere by SYBR green I dye based assay; format: functional, organism-based; conditions: MHOM/ET/67/HU3, 72 h
How it was run: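 Axenic amastigotes were obtained by diluting log-phase LV9 promastigotes into amastigote medium (M-199 with KCl, glucose, glutamine, trypticase peptone, haemin, 20% FBS; pH 5.5) and grown at 37 °C in 5% CO2. Parasites were exposed to the compounds for 72 h, then lysed. Growth was read by SYBR Green I DNA fluorescence against a parasite-density standard range, and the IC50 was derived.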

[6] = test system: MCF7; experiment: Cytotoxicity against human MCF7 cells assessed as cell viability after 72 hrs incubation by MTT assay; format: cell-based; conditions: MCF7, 72 h

SMILES: Cn1c(=O)c(NC(=O)c2ccc3c(c2)C=CC(C)(C)O3)c(O)c2ccccc21
- IC50 [1]: 53 µM
- minimal effective concentration [2]: > 200 µM
- viability at 72 h, 100 µM [3]: 100%

SMILES: N=C(N)c1ccc(OCCCCCOc2ccc(C(=N)N)cc2)cc1 [PENTAMIDINE]
- IC50 [1]: 2.84 µM
- viability at 24 h, 100 µM [4]: 75%
- minimal effective concentration [2]: 5 µM

SMILES: Cn1c(=O)c(NC(=O)CCCCCCCCCCOn2nnc3ccccc32)c(O)c2ccccc21
- IC50 [1]: 34 µM
- minimal effective concentration [2]: 200 µM
- viability at 72 h, 100 µM [3]: 72%

SMILES: CCCCCCCCCCCCCCCCOP(=O)([O-])OCC[N+](C)(C)C [MILTEFOSINE]
- viability at 24 h, 100 µM [4]: 85%
- IC50 [5]: 5 µM

SMILES: Cn1c(=O)c(NC(=O)c2ccc3c(c2)CCC(C)(C)O3)c(O)c2ccccc21
- IC50 [1]: 56 µM
- minimal effective concentration [2]: > 200 µM
- viability at 72 h, 100 µM [3]: 98%

SMILES: Cn1c(=O)c([N+](=O)[O-])c(O)c2ccccc21
- IC50 [1]: > 100 µM
- viability at 24 h, 100 µM [4]: 80%
- minimal effective concentration [2]: > 200 µM

SMILES: CCCC(=O)Nc1c(O)c2ccccc2n(C)c1=O
- IC50 [1]: 11 µM
- minimal effective concentration [2]: > 200 µM
- viability at 72 h, 100 µM [3]: 97%
- IC50 [5]: 3 µM

SMILES: Cc1ccc(S(=O)(=O)Oc2c(NC(=O)c3ccc4c(c3)CCC(C)(C)O4)c(=O)n(C)c3ccccc23)cc1
- IC50 [1]: 30 µM
- minimal effective concentration [2]: > 200 µM
- viability at 72 h, 100 µM [3]: 100%

SMILES: Cc1ccc(S(=O)(=O)Oc2c(NC(=O)c3ccc4c(c3)C=CC(C)(C)O4)c(=O)n(C)c3ccccc23)cc1
- IC50 [1]: 30 µM
- minimal effective concentration [2]: > 200 µM
- viability at 72 h, 100 µM [3]: 37%

SMILES: COc1ccc(C(=O)Nc2c(O)c3ccccc3n(C)c2=O)cc1
- IC50 [1]: 11 µM
- minimal effective concentration [2]: > 200 µM
- viability at 72 h, 100 µM [3]: 81%
- IC50 [5]: > 100 µM

SMILES: Cn1c(=O)cc(O)c2ccccc21
- IC50 [1]: > 100 µM
- viability at 24 h, 100 µM [4]: 70%
- minimal effective concentration [2]: > 200 µM

SMILES: COc1cc(C(=O)Nc2c(O)c3ccccc3n(C)c2=O)cc(OC)c1OC
- IC50 [1]: 3.5 µM
- minimal effective concentration [2]: > 200 µM
- viability at 72 h, 100 µM [3]: 100%
- IC50 [5]: > 100 µM

SMILES: Cc1ccc(S(=O)(=O)Oc2c(NC(=O)c3cc4ccccc4[nH]3)c(=O)n(C)c3ccccc23)cc1
- IC50 [1]: 42 µM
- minimal effective concentration [2]: > 200 µM
- viability at 72 h, 100 µM [3]: 50%

SMILES: CCCC(=O)Nc1c(OS(=O)(=O)c2ccc(C)cc2)c2ccccc2n(C)c1=O
- IC50 [1]: 50 µM
- minimal effective concentration [2]: > 200 µM
- viability at 72 h, 100 µM [3]: 55%

SMILES: COc1cc(C(=O)Nc2c(OS(=O)(=O)c3cccs3)c3ccccc3n(C)c2=O)cc(OC)c1OC
- IC50 [1]: 14 µM
- minimal effective concentration [2]: > 200 µM
- viability at 72 h, 100 µM [3]: 77%

SMILES: Cc1ccc(S(=O)(=O)Oc2c(N)c(=O)n(C)c3ccccc23)cc1
- IC50 [1]: 30 µM
- minimal effective concentration [2]: 12.5 µM
- viability at 72 h, 100 µM [3]: 24%

SMILES: Cc1ccc(S(=O)(=O)Oc2c([N+](=O)[O-])c(=O)n(C)c3ccccc23)cc1
- IC50 [1]: 3 µM
- viability at 24 h, 100 µM [4]: 100%
- minimal effective concentration [2]: > 200 µM
- IC50 [5]: 2 µM

SMILES: CCCCNc1cc2ccccc2n(C)c1=O
- IC50 [1]: > 100 µM
- IC50 [6]: 7 µM
- minimal effective concentration [2]: > 200 µM
- viability at 72 h, 100 µM [3]: 10%

SMILES: COc1ccc(C(=O)Nc2cc3cc(Br)ccc3n(C)c2=O)cc1
- IC50 [1]: > 100 µM
- minimal effective concentration [2]: > 200 µM
- viability at 72 h, 100 µM [3]: 20%

SMILES: Cc1ccc(S(=O)(=O)Oc2c(NC(=O)c3ccc(F)cc3)c(=O)n(C)c3ccccc23)cc1
- IC50 [1]: 49 µM
- minimal effective concentration [2]: > 200 µM
- viability at 72 h, 100 µM [3]: 57%

SMILES: COc1ccc(C(=O)Nc2cc3cc(OC)ccc3n(C)c2=O)cc1
- IC50 [1]: > 100 µM
- minimal effective concentration [2]: > 200 µM
- viability at 72 h, 100 µM [3]: 22%

SMILES: Cn1c(=O)c(NC(=O)c2ccc(F)cc2)c(O)c2ccccc21
- IC50 [1]: > 100 µM
- minimal effective concentration [2]: > 200 µM
- viability at 72 h, 100 µM [3]: 74%

SMILES: Cc1ccc(S(=O)(=O)Oc2c(NC(=O)CCCCCCCCCCOn3nnc4ccccc43)c(=O)n(C)c3ccccc23)cc1
- IC50 [1]: 37 µM
- minimal effective concentration [2]: > 200 µM
- viability at 72 h, 100 µM [3]: 69%

SMILES: Cn1c(=O)c(NC(=O)c2cc3ccccc3[nH]2)c(O)c2ccccc21
- IC50 [1]: > 100 µM
- minimal effective concentration [2]: > 200 µM
- viability at 72 h, 100 µM [3]: 107%

SMILES: COc1cc(C(=O)Nc2c(OS(=O)(=O)c3ccc(C)cc3)c3ccccc3[nH]c2=O)cc(OC)c1OC
- IC50 [1]: 18 µM
- minimal effective concentration [2]: > 200 µM
- viability at 72 h, 100 µM [3]: 55%

SMILES: COc1ccc(C(=O)Nc2c(OS(=O)(=O)c3ccc(C)cc3)c3ccccc3n(C)c2=O)cc1
- IC50 [1]: 25 µM
- minimal effective concentration [2]: > 200 µM
- viability at 72 h, 100 µM [3]: 82%

SMILES: O=[N+]([O-])c1c(O)nc2ccccc2c1O
- IC50 [1]: > 100 µM
- viability at 24 h, 100 µM [4]: 90%
- minimal effective concentration [2]: > 200 µM

SMILES: COc1cc(C(=O)Nc2c(O)c3ccccc3[nH]c2=O)cc(OC)c1OC
- IC50 [1]: > 100 µM
- minimal effective concentration [2]: > 200 µM
- viability at 72 h, 100 µM [3]: 76%

SMILES: COc1ccc(C(=O)Nc2cc3ccccc3n(C)c2=O)cc1
- IC50 [1]: > 100 µM
- minimal effective concentration [2]: > 200 µM
- viability at 72 h, 100 µM [3]: 89%

SMILES: COc1cc(C(=O)Nc2c(OS(=O)(=O)c3ccc(C)cc3)c3ccccc3n(C)c2=O)cc(OC)c1OC
- IC50 [1]: 41 µM
- minimal effective concentration [2]: > 200 µM
- viability at 72 h, 100 µM [3]: 84%

From ChEMBL document CHEMBL2021923, “Synthesis and antikinetoplastid activities of 3-substituted quinolinones derivatives” (Eur J Med Chem, 2012)
